DAGLB inh: diacylglycerol lipase beta (human) inhibition; Q8NCG7; HEK293T DAGLB membrane lysate, EnzChek fluorogenic substrate; inhibition, % at 5.17 µM; 340,000 compounds, 0.059% hits; AID 504411; in the data active = inhibition above about 34%
Target sequence (Q8NCG7 whole entry, looked up): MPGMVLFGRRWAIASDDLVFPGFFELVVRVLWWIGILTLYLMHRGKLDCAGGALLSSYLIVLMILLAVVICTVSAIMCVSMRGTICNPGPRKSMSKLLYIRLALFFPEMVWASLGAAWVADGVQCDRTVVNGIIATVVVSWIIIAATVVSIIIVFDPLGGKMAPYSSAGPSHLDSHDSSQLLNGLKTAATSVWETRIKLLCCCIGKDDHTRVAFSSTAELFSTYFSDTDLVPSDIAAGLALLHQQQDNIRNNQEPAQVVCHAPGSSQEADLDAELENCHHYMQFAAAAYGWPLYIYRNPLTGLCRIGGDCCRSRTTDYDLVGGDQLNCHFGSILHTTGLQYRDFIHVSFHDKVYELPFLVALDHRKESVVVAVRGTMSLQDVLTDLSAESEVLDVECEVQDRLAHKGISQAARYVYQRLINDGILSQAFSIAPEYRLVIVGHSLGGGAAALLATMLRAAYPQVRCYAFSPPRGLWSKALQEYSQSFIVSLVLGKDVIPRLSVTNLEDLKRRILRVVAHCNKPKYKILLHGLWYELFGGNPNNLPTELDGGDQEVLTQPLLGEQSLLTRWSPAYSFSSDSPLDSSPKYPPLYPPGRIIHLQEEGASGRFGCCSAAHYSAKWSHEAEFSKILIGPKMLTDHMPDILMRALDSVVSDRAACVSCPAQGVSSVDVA
MT1-MMP act inh: MT1-MMP (human) activation inhibition; P50281; HT1080 RFP-PRO-GFP cells, GFP/RFP ratio fluorescence, overnight; percent of plate control window, DMSO zero; GFP/RFP ratio change, % at 20 µM; 360,000 compounds, 0.061% hits;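 active = GFP/RFP ratio change of at least 30% with cell ATP level not reduced by more than half and red fluorescence within 50% of control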
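Material: RFP-PRO-GFP reporter HT1080 cells. Dosing: single-point 20 µM compound, 1% DMSO. Controls: DMSO and RFP-L50D-GFP cell wells. Timing: cells overnight before dosing, compound overnight, 37 °C, 5% CO2. Measure: GFP/RFP fluorescence ratio.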
hiPSC survival: increases survival of single human iPS cells; survival enhancement, % at 20 µM; AID 602274; hiPSC single-cell survival, ATPlite luminescence; 100% = ROCK inhibitor wells, 0% = DMSO; 360,000 compounds, 0.044% hits; in the data active = survival enhancement above about 18%;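 also: cells exposed to compounds for 16 hours before the ATP read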
SKN-1 inh: blocks SKN-1 activity in C. elegans; 360,000 compounds, 0.49% hits; C. elegans VP596 Pgst-4::GFP/RFP ratio, acrylamide-induced, 24 h; inhibition, % at 21.8 µM;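 active = interference check ratio from 0.5 to 1.5 plus GFP to RFP signal ratio inhibition reaching or exceeding a fixed threshold, cut at about 30% in these data, passing the limit was not always enough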
FAS-TE inh: blocks the thioesterase domain of human fatty acid synthase | P49327 | recombinant FAS-TE, OMFH fluorogenic substrate, fluorescence endpoint | inhibition, % at 15 µM | 360,000 compounds, 0.67% hits;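 active = compounds whose normalised, plate-corrected inhibition of enzyme fluorescence in the single-dose primary screen is 50% or more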
Of the large screens only hits and unclear results are named; the others gave an inactive call. In the library only some 1.3% were active in any assay of this set; here they are far more common.

Cc1nc(C(F)(F)F)ccc1C(=O)N1CCCC(C)(C(=O)O)C1 (centres undefined)	none (no result: DAGLB inh)
Cc1c(CCOC(=O)C23CC4(C)CC(C)(CC(C)(C4)C2)C3)sc[n+]1CC(=O)c1ccccc1	SKN-1 inh 38
O=C(NC(=S)Nc1ccc2c(c1)OCCO2)c1cccc(Br)c1	none
CC1CCCCC1N1CN=C(Nc2nc3ccccc3s2)NC1 (centres undefined)	SKN-1 inh 56
CCCCCCn1cc(CN2CC(N3CCN(Cc4ccccc4F)CC3)CS2(=O)=O)nn1 (centres undefined)	none (no result: DAGLB inh)
c1ccc(OCc2cc(-c3ccccc3)no2)cc1	SKN-1 inh 45
Cc1cc(C)n(-c2nc3ccccc3nc2N2CCN(S(=O)(=O)c3ccc4ccccc4c3)CC2)n1	FAS-TE inh 67
O=c1cc(-c2ccc(F)cc2)oc2ccccc12	SKN-1 inh 53
OC(COCC(F)(F)C(F)(F)C(F)(F)C(F)F)Cn1c2ccc(Cl)cc2c2cc(Cl)ccc21 (centres undefined)	FAS-TE inh 56
Clc1ccc(-c2nnsc2SCc2ccccc2)cc1	SKN-1 inh 36
O=C(NCCOc1ccccc1)c1ccccc1[N+](=O)[O-]	none
O=C(CCNC(=O)c1ccc([N+](=O)[O-])cc1)Oc1ccc(F)c(F)c1	none
N#C/C(=N\Nc1ccc(Cl)cc1)C(N)=S	SKN-1 inh 39
O=C1CCCN2N=C(SCC(=O)N3N=C(c4ccc(Br)cc4)CC3c3ccc(F)cc3)SC2=N1 (centres undefined)	none
Cc1ccc(S(=O)(=O)N2[C@@H](c3ccc(Br)cc3)C(C(=O)O)=CC[C@H]2c2ccc3c(c2)OCO3)cc1	none
CC(C)C[C@@]12C(=O)N(c3cccc(F)c3)C(=O)N1[C@H](c1ccc(Cl)cc1)[C@@H]1C(=O)N(C3CCCCC3)C(=O)[C@@H]12	FAS-TE inh 62
COc1ccc(CCNC(=O)COc2nsnc2N2CCOCC2)cc1OC	SKN-1 inh 40
Clc1ccsc1-c1csc(-c2cccnc2)n1	SKN-1 inh 42
O=c1[nH]c(CSc2nc(-c3ccc(F)cc3)cs2)nc2ccccc12	none
Cc1cc(Cl)cc(C)c1OCCCCN1CCOCC1	SKN-1 inh 43
Cc1ccc(C(C#N)c2ccc3c(C(F)(F)F)cc(C(F)(F)F)nc3n2)cc1 (centres undefined)	SKN-1 inh 44
COc1ccc2c(c1)[C@H]1[C@H](CO2)[C@H](c2ccccc2)[C@]2(C)C(=O)Nc3cc(OC)c(OC)cc3C(=O)N12	none
O=C1NCC(c2ccccc2)C1C(=O)N/N=C\c1ccc(-c2cccc(Cl)c2Cl)o1 (centres undefined)	SKN-1 inh 36
Cc1ccc(S(=O)(=O)N2CCN(C(=O)c3ccc(-n4cncn4)c([N+](=O)[O-])c3)CC2)c(C)c1	none
CCSc1ncc(/C=N/Nc2ccccc2)n1C	SKN-1 inh 45
COc1ccc(-c2ccc(CN3C(C)C(=O)N(Cc4cn(CCC5OCCO5)nn4)CCS3(=O)=O)cc2)cc1OC (centres undefined)	none
Cc1ccccc1C(=O)Nc1ccc2c(C#N)c3nc4ccccc4nc3n2c1	SKN-1 inh 36
COc1ccc(-c2nc(-c3cccs3)no2)cc1	SKN-1 inh 38
CS(=O)(=O)c1ccc(Cl)c(C(=O)NCC2CCCCC2)c1	none
O=C(CCn1c(=O)c2ccccc2n(CC(=O)NCCC2=CCCCC2)c1=O)NCc1ccco1	SKN-1 inh 35
CCCCN1C(C)=CC(=C2C(=O)c3ccccc3C2=O)C=C1C	SKN-1 inh 38
CCOc1ccc2cc(C3CC(c4ccco4)=NN3S(=O)(=O)c3ccccc3)c(Cl)nc2c1 (centres undefined)	none
c1ccc(-c2nc(-c3ccc(-c4ccon4)s3)no2)cc1	none
COC(=O)C[C@H]1CC[C@H](NC(=O)c2cccc(F)c2)[C@@H](CO)O1	none (no result: DAGLB inh, hiPSC survival, FAS-TE inh)
C[C@H]1O[C@@H](n2cc(F)c(=O)[nH]c2=O)[C@H](O)[C@@H]1O	none
Cc1ccc(NC(=S)NNc2ccc([N+](=O)[O-])cc2S(=O)(=O)Nc2ccccc2C(=O)O)cc1C	FAS-TE inh 62
COCCN1C[C@@H](CO)O[C@@H](n2cnc3c(NCc4ccco4)ncnc32)C1	none (no result: DAGLB inh)
CN1CCC(N(C)CC(=O)Nc2ccccc2N2CCOCC2)CC1	SKN-1 inh 40
Cc1coc2c1C(=O)C(=O)c1c-2ccc2c(C)cccc12	FAS-TE inh 74
CCN(CC)C(=O)/C(=C/c1cn(S(=O)(=O)N(C)C)c2ccccc12)NC(=O)c1ccc(OC)cc1	none
Cc1onc(-c2c(F)cccc2Cl)c1C(=O)Nc1cc2cc([N+](=O)[O-])ccc2oc1=O	none (no result: DAGLB inh)

Compound activity as filed in PubChem BioAssay.
